Assay results as given in ChEMBL document CHEMBL1156170, “Enhanced Nrf2-dependent induction of glutathione in mouse embryonic fibroblasts by isoselenocyanate analog of sulforaphane” (Bioorg Med Chem Lett, 2010).
Active and inactive are the calls of the source. No cut-off for these calls is given here.

How the values were obtained:
[1] = test system: HepG2; assay: Cytotoxicity against human HepG2 cells assessed as cell viability at 50 uM after 6 hrs by MTS assay; type: functional, cell-based
[2] = test system: HepG2; assay: Cytotoxicity against human HepG2 cells assessed as cell viability at 10 uM after 6 hrs by MTS assay; type: functional, cell-based
[3] = target: T1, Nuclear factor erythroid 2-related factor 2 (Mus musculus) (UniProt Q60795); assay: Induction of nuclear NrF2 expression in wild type MEF […] at 10 to 20 uM after 24 hrs by Western blotting relative to control; type: functional
T1 sequence (whole entry): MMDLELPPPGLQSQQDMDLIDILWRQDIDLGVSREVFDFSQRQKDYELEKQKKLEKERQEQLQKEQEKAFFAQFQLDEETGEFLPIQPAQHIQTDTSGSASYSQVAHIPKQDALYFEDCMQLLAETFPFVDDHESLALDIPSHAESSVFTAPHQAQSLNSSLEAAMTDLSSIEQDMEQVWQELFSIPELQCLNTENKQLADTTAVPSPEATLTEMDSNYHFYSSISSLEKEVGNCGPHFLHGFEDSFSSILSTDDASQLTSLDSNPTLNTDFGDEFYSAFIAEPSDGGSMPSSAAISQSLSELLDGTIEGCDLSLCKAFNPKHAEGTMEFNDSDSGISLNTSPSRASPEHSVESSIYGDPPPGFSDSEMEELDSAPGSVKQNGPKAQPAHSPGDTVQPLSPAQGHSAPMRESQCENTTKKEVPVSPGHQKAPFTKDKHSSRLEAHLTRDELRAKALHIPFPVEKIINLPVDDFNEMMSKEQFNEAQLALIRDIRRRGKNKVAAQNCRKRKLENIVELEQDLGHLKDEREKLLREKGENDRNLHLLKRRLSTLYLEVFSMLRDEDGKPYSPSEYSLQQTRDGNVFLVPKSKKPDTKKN
How it was run: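 Wildtype MEF at 50% confluence treated with vehicle or 10 or 20 μM for 24 h; washed, trypsinized, nuclear extracts prepared. 20 μg nuclear protein per lane, 4-20% gradient gel, nitrocellulose, milk block, primary antibody overnight 4 °C, HRP secondary, chemiluminescence. Nrf2 band normalized to Lamin A, then to vehicle control; mean ± SD, n=3.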

[4] = target: T1, Nuclear factor erythroid 2-related factor 2 (Mus musculus); assay: Induction of nuclear NrF2-mediated GCLc expression in wild type MEF at 20 uM after 24 hrs by Western blotting relative to control; type: functional
How it was run: (§1)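 Wildtype or Nrf2−/− MEF at 50% confluence given vehicle or 10 or 20 μM for 24 h; cytoplasmic extracts, 50 μg protein per lane, 4-20% gradient gel, nitrocellulose, western blot for GCLc with HRP secondary and chemiluminescence. GCLc normalized to actin, then to vehicle control; mean ± SD of 3 independent experiments.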

[5] = target: T1, Nuclear factor erythroid 2-related factor 2 (Mus musculus); assay: Induction of NrF2-mediated glutathione production in wild type MEF at 10 uM after 24 hrs using Elmans reagent relative to control; type: functional
How it was run: (§2)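 Wildtype or Nrf2−/− MEF at 50% confluence given vehicle or 10 or 20 μM for 0, 6, 9 or 24 h; washed, lysed in 5% metaphosphoric acid, protein removed by centrifugation. Free GSH by enzymatic recycling with Ellman's reagent, absorbance over time; normalized to BCA protein and to vehicle control; mean ± SD, n=3.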

[6] = target: T2, Nuclear factor erythroid 2-related factor 2 (Homo sapiens) (UniProt Q16236); assay: Induction of NrF2 in human HepG2 cells at 10 uM after 6 hrs by ARE-luciferase reporter gene assay; type: functional, cell-based
T2 sequence (whole entry): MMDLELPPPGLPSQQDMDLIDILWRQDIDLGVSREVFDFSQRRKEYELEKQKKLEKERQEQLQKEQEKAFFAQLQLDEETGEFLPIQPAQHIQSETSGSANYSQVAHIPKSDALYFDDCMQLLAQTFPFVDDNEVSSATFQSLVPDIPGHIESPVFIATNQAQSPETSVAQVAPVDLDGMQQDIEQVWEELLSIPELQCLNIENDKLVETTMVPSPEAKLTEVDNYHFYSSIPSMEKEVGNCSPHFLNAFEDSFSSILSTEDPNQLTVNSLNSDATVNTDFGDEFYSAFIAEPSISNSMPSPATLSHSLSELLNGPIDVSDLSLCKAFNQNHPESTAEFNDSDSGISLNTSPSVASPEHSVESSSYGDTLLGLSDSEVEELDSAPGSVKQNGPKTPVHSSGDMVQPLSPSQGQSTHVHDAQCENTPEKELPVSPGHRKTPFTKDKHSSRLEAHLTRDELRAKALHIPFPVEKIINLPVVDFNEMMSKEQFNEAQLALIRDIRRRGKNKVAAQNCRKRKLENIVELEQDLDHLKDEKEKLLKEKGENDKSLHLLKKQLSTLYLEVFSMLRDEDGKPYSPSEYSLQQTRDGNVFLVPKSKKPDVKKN
How it was run: (§3)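 HepG2 ARE-luciferase reporter cells at 50% confluence, fresh medium with vehicle or 5, 10 or 20 μM compound for 6 h. Washed in PBS, lysed, luciferase activity of extracts read in single-tube luminometer; normalized to vehicle control; mean ± SD of 3 independent experiments.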

[7] = target: T2, Nuclear factor erythroid 2-related factor 2 (Homo sapiens); assay: Induction of NrF2 in human HepG2 cells at 20 uM after 6 hrs by ARE-luciferase reporter gene assay relative to control; type: functional, cell-based; how it was run: as §3
[8] = target: T1, Nuclear factor erythroid 2-related factor 2 (Mus musculus); assay: Induction of NrF2-mediated glutathione production in wild type MEF at 20 uM after 24 hrs using Elmans reagent relative to control; type: functional; how it was run: as §2
[9] = target: T1, Nuclear factor erythroid 2-related factor 2 (Mus musculus); assay: Reduction of NrF2-mediated glutathione production in wild type MEF at 10 uM after 6 hrs using Elmans reagent relative to control; type: functional; design: scale not given: the % may be the effect or the level left; how it was run: as §2
[10] = target: T1, Nuclear factor erythroid 2-related factor 2 (Mus musculus); assay: Reduction of NrF2-mediated glutathione production in wild type MEF at 20 uM after 6 hrs using Elmans reagent relative to control; type: functional; design: scale not given: the % may be the effect or the level left; how it was run: as §2
[11] = test system: HepG2; assay: Cytotoxicity against human HepG2 cells assessed as cell viability at 50 uM after 6 hrs by MTS assay relative to control; type: functional; settings: HepG2, 6 h, read-out: Activity
[12] = test system: HepG2; assay: Cytotoxicity against human HepG2 cells assessed as decrease in cell viability at 10 to 20 uM after 6 hrs by MTS assay; type: functional, cell-based
[13] = test system: HepG2; assay: Cytotoxicity against human HepG2 cells assessed as cell viability at 20 uM after 6 hrs by MTS assay; settings: HepG2, 6 h, read-out: Activity
[14] = test system: MEF; assay: Induction of GCLc in NrF2-deficient MEF at 20 uM after 24 hrs by Western blotting relative to control; type: functional, cell-based; settings: Mus musculus; how it was run: as §1
[15] = target: T1, Nuclear factor erythroid 2-related factor 2 (Mus musculus); assay: Ratio of compound to sulforaphane activity for induction of nuclear NrF2 mediated GCLc in wild type MEF; type: functional
[16] = test system: MEF; assay: Induction of glutathione production in NrF2 deficient MEF at 10 uM after 24 hrs using Elmans reagent relative to control; type: functional, Mus musculus; how it was run: as §2
[17] = test system: MEF; assay: Induction of glutathione production in NrF2 deficient MEF at 20 uM after 24 hrs using Elmans reagent relative to control; type: functional, Mus musculus; how it was run: as §2
[18] = target: T1, Nuclear factor erythroid 2-related factor 2 (Mus musculus); assay: Induction of NrF2-mediated glutathione production in wild type MEF at 10 uM after 6 hrs using Elmans reagent relative to control; type: functional; how it was run: as §2
[19] = target: T2, Nuclear factor erythroid 2-related factor 2 (Homo sapiens); assay: Induction of NrF2 in human HepG2 cells after 6 hrs by ARE-luciferase reporter gene assay; type: functional, cell-based; how it was run: as §3
[20] = test system: HepG2; assay: Cytotoxicity against human HepG2 cells assessed as decrease in cell viability after 6 hrs by MTS assay; type: functional, cell-based
[21] = test system: MEF; assay: Cytotoxicity against wild type MEF; type: cell-based; settings: mouse
[22] = test system: MEF; assay: Cytotoxicity against NrF2 deficient MEF; type: cell-based; settings: mouse
[23] = target: T2, Nuclear factor erythroid 2-related factor 2 (Homo sapiens); assay: Ratio of compound to sulforaphane for induction of NrF2 in human HepG2 cells; type: functional, cell-based
[24] = target: T1, Nuclear factor erythroid 2-related factor 2 (Mus musculus); assay: Induction of NrF2-mediated glutathione production in wild type MEF at 10 uM after 9 hrs using Elmans reagent relative to control; type: functional; how it was run: as §2

SMILES | Activity [1] | Activity [2] | fold change (FC) [3] | fold change (FC) [4] | Activity [5] | Activity [6] | Activity [7] | Activity [8] | Activity [9] | Activity [10] | viability at 50 µM [11] | Activity [12] | other results
S=C=NCCc1ccccc1 | inactive | – | – | – | – | – | – | – | – | – | – | – | –
C[S+]([O-])CCCCN=C=S (centres undefined) | inactive | inactive | 3.5 | 3.2 | Active | Active | Active | inactive | 40% | 20% | – | – | –
[Se]=C=NCc1ccccc1 [BENZYLISOSELENOCYANATE] | – | – | – | – | – | – | – | – | – | – | 0% | Active | –
[Se]=C=NCCc1ccccc1 [PHENETHYLISOSELENOCYANATE] | – | – | – | – | – | – | – | – | – | – | 14% | Active | –
S=C=NCc1ccccc1 | inactive | – | – | – | – | – | – | – | – | – | – | – | –
C[S+]([O-])CCCCN=C=[Se] (centres undefined) [SUFORAPHANE ISOSELENOCYANATE] | – | inactive | 4.5 | 4.1 | 160% | Active | 5 | Active | 40% | 20% | 0% | Active | viability at 20 µM [13]: 50%; Activity [14]: inactive; Activity [15]: 30%; Activity [16]: 90%; Activity [17]: 70%; Activity [18]: Active; Activity [19]: Dose-dependent effect; Activity [20]: Dose-dependent effect; Activity [21]: Non-toxic; Activity [22]: Non-toxic; Ratio [23]: 4; Activity [24]: Active
